Test results from ChEMBL document CHEMBL1155177, “Activity against human immunodeficiency virus type 1, intracellular metabolism, and effects on human DNA polymerases of 4'-ethynyl-2-fluoro-2'-deoxyadenosine” (Antimicrob Agents Chemother, 2007).
pEC50, pIC50, pKi: −log10 of the molar value.

Tests used:
[1] = tested on: Human immunodeficiency virus 1; test: Antiviral activity against R5-HIV1MDR/MM assessed as inhibition of p24 Gag protein production in human PHA-PBMC by ELISA; type: functional, organism-based
How it was run: (§1)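 PHA-stimulated PBMC (10^6 cells/ml; 10^5 cells/well) were infected with 50 TCID50 of HIV-1Ba-L or a primary multidrug-resistant isolate and cultured with drug in 10-fold serial dilutions. On day 7, supernatant p24 Gag was measured by automated chemiluminescent enzyme immunoassay. EC50 is the concentration that halves p24 relative to drug-free cultures. Triplicate assays.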

[2] = tested on: Human immunodeficiency virus 1; test: Antiviral activity against R5-HIV1MDR/C assessed as inhibition of p24 Gag protein production in human PHA-PBMC by ELISA; type: functional, organism-based; how it was run: as §1
[3] = tested on: Human immunodeficiency virus 1; test: Antiviral activity against R5-HIV1MDR/G assessed as inhibition of p24 Gag protein production in human PHA-PBMC by ELISA; type: functional, organism-based; how it was run: as §1
MT4 = test: Cytotoxicity against human MT4 cells by MTT assay; type: functional
[4] = Cytotoxicity against human PHA-PBMC cells by MTT assay; type: cell-based
[5] = tested on: Human immunodeficiency virus 1; test: Ratio of EC50 for R5-HIV1MDR/MM in human PHA-PBMC to EC50 for R5-HIV1Ba-L in human PHA-PBMC; type: functional
[6] = tested on: Human immunodeficiency virus 1; test: Antiviral activity against R5-HIV1MDR/G assessed as inhibition of p24 Gag protein in human PHA-PBMC by ELISA relative to X4-HIV1NL4-3; type: functional
[7] = tested on: Human immunodeficiency virus 1; test: Ratio of EC50 for X4-HIV1MDR/C in human PHA-PBMC to EC50 for X4-HIV1NL4-3 in human MT4 cells; type: functional, NL4-3
[8] = tested on: Human immunodeficiency virus 1; test: Antiviral activity against X4-HIV1 NL4-3 assessed as […] in human MT4 cells by MTT assay; type: functional, organism-based; settings: Human immunodeficiency virus 1, NL4-3, MT4
[9] = tested on: Human immunodeficiency virus 1; test: Antiviral activity against R5-HIV1Ba-L assessed as inhibition of p24 Gag protein production in human PHA-PBMC by ELISA; type: functional, organism-based; settings: Human immunodeficiency virus 1, Ba-L; how it was run: as §1
CCRF-CEM [10] = test: Drug level in human CD4+CEM cells assessed as increase in 4'-ethynyl-2-fluoro-2'-deoxyadenosine triphosphate level at 0.1 uM after 6 hrs; type: ADME, cell-based
How it was run: (§2)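 CEM cells (10^6 cells/ml) were incubated 6 h with 0.1, 1 or 10 µM [3H]-labelled nucleoside, then washed. Intracellular nucleosides/nucleotides were extracted in 60% methanol and separated by SAX ion-exchange HPLC on an ammonium phosphate gradient. One-minute fractions up to 40 min were scintillation-counted, and each peak plus flanking fractions were summed. Two independent experiments were run.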

CCRF-CEM [11] = test: Metabolic stability of the compound in human CD4+ CEM cells assessed as 4'-ethynyl-2-fluoro-2'-deoxyadenosine monophosphate intracellular levels at 200 nM after 8 hrs; type: ADME, cell-based; settings: 0.2 µM
How it was run: (§3)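 CEM cells (10^6 cells/ml) were loaded 6 h with 200 nM [3H]-labelled nucleoside, washed thoroughly, then cultured drug-free for 0, 2, 4, 8, 12 or 24 h. Cells were extracted in 60% methanol, and mono-, di- and triphosphates were quantified by SAX HPLC with fraction scintillation counting. Values are means of 2–3 independent experiments.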

CCRF-CEM [12] = test: Metabolic stability of the compound in human CD4+ CEM cells assessed as 4'-ethynyl-2-fluoro-2'-deoxyadenosine diphosphate intracellular levels at 200 nM after 8 hrs; type: ADME, cell-based; settings: 0.2 µM; how it was run: as §3
CCRF-CEM [13] = test: Metabolic stability of the compound in human CD4+ CEM cells assessed as 4'-ethynyl-2-fluoro-2'-deoxyadenosine triphosphate intracellular levels at 200 nM after 8 hrs; type: ADME, cell-based; settings: 0.2 µM; how it was run: as §3
CCRF-CEM [14] = test: Metabolic stability of the compound in human CEM cells assessed as 3'-azido-2',3'-dideoxythymidine monophosphate intracellular levels at 200 nM after 24 hrs; type: ADME, cell-based; settings: 0.2 µM; how it was run: as §3
CCRF-CEM [15] = test: Metabolic stability of the compound in human CEM cells assessed as 3'-azido-2',3'-dideoxythymidine diphosphate intracellular levels at 200 nM after 24 hrs; type: ADME, cell-based; settings: 0.2 µM; how it was run: as §3
CCRF-CEM [16] = test: Metabolic stability of the compound in human CEM cells assessed as 3'-azido-2',3'-dideoxythymidine triphosphate intracellular levels at 200 nM after 24 hrs; type: ADME, cell-based; settings: 0.2 µM; how it was run: as §3
CCRF-CEM [17] = test: Drug uptake in human CD4+CEM cells assessed as 4'-ethynyl-2-fluoro-2'-deoxyadenosine monophosphate half life at 200 nM; type: ADME, cell-based; settings: 0.2 µM; how it was run: as §3
CCRF-CEM [18] = test: Drug uptake in human CD4+CEM cells assessed as 4'-ethynyl-2-fluoro-2'-deoxyadenosine diphosphate half life at 200 nM; type: ADME, cell-based; settings: 0.2 µM; how it was run: as §3
CCRF-CEM [19] = test: Drug uptake in human CD4+CEM cells assessed as 4'-ethynyl-2-fluoro-2'-deoxyadenosine triphosphate half life at 200 nM; type: ADME, cell-based; settings: 0.2 µM; how it was run: as §3
CCRF-CEM [20] = test: Drug level in human CD4+CEM cells per 10^9 cells at 0.1 uM; type: ADME, cell-based; how it was run: as §2
[21] = tested on: Human immunodeficiency virus 1; test: Antiviral activity against HIV1 NL4-3 replication in human MT4 cells at 0.01 uM pretreated 24 hrs before infection assessed as protection at 0.01 uM by MTT assay; type: functional
[22] = tested on: Human immunodeficiency virus 1; test: Antiviral activity against HIV1 NL4-3 replication in human MT4 cells at 0.01 uM pretreated 48 hrs before infection assessed as protection at 0.01 uM by MTT assay; type: functional
[23] = Inhibition of human DNA polymerase alpha using calf thymus DNA as a template
How it was run: (§4)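 Each 30-min, 37 °C reaction contained 50 mM Tris pH 8.0, 8 mM MgCl2, 60 mM KCl, 10 mM DTT, BSA, 0.3 µM [α-32P]dATP, inhibitor, and either 250 nM D21/D36 or 0.1 mg/ml activated calf thymus DNA. Enzyme was 1 unit polymerase α, 100 nM β or 2.5 nM γ. Reactions were stopped with EDTA and spotted onto DE81 filters. Incorporated dAMP was quantified by phosphorimaging to give the IC50.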

[24] = Inhibition of human DNA polymerase beta using D21/D36 DNA as a template; how it was run: as §4
[25] = Inhibition of human DNA polymerase beta using calf thymus DNA as a template; how it was run: as §4
[26] = Inhibition of human DNA polymerase gamma using D21/D36 DNA as a template; how it was run: as §4
[27] = Inhibition of human DNA polymerase gamma using calf thymus DNA as a template; how it was run: as §4
[28] = tested on: Human immunodeficiency virus 1; test: Antiviral activity against HIV1 NL4-3 replication in human MT4 cells at 0.01 uM pretreated 24 hrs before infection assessed as protection at 1 uM by MTT assay; type: functional
[29] = tested on: Human immunodeficiency virus 1; test: Antiviral activity against HIV1 NL4-3 replication in human MT4 cells at 0.01 uM pretreated 48 hrs before infection assessed as protection at 1 uM by MTT assay; type: functional
CCRF-CEM [30] = test: Drug level in human CD4+CEM cells assessed as increase in 3'-azido-2',3'-dideoxythymidine triphosphate level at 0.1 uM after 6 hrs; type: ADME, cell-based; how it was run: as §2
CCRF-CEM [31] = test: Metabolic stability of the compound in human CD4+ CEM cells assessed as 3'-azido-2',3'-dideoxythymidine monophosphate intracellular levels at 200 nM after 8 hrs; type: ADME, cell-based; settings: 0.2 µM; how it was run: as §3
CCRF-CEM [32] = test: Metabolic stability of the compound in human CD4+ CEM cells assessed as 3'-azido-2',3'-dideoxythymidine diphosphate intracellular levels at 200 nM after 8 hrs; type: ADME, cell-based; settings: 0.2 µM; how it was run: as §3
CCRF-CEM [33] = test: Metabolic stability of the compound in human CD4+ CEM cells assessed as 3'-azido-2',3'-dideoxythymidine triphosphate intracellular levels at 200 nM after 8 hrs; type: ADME, cell-based; settings: 0.2 µM; how it was run: as §3
CCRF-CEM [34] = test: Drug uptake in human CD4+CEM cells assessed as 3'-azido-2',3'-dideoxythymidine monophosphate half life at 200 nM; type: ADME, cell-based; settings: 0.2 µM; how it was run: as §3
CCRF-CEM [35] = test: Drug uptake in human CD4+CEM cells assessed as 3'-azido-2',3'-dideoxythymidine diphosphate half life at 200 nM; type: ADME, cell-based; settings: 0.2 µM; how it was run: as §3
CCRF-CEM [36] = test: Drug uptake in human CD4+CEM cells assessed as 3'-azido-2',3'-dideoxythymidine triphosphate half life at 200 nM; type: ADME, cell-based; settings: 0.2 µM; how it was run: as §3

For `CC(C)(C)NC(=O)[C@@H]1C[C@@H]2CCCC[C@@H]2CN1C[C@@H](O)[C@H](Cc1ccccc1)NC(=O)[C@H](CC(N)=O)NC(=O)c1ccc2ccccc2n1`, the pEC50 [1] was 6.66, the pEC50 [2] was 7.43 and the pEC50 [3] was 7.59. For the same molecule, the CC50 (MT4) was 26000 nM, the CC50 [4] was 78000 nM and the “fold change (FC)” value [5] was 28. For the same molecule, the “fold change (FC)” value [6] was 3 and the “fold change (FC)” value [7] was 4.

In the case of `CC(C)CN(C[C@@H](O)[C@H](Cc1ccccc1)NC(=O)O[C@H]1CCOC1)S(=O)(=O)c1ccc(N)cc1`, the pEC50 [8] was 7.62, the pEC50 [2] was 6.55 and the CC50 (MT4) was > 100000 nM. The CC50 [4] was > 100000 nM, the “fold change (FC)” value [5] was 17 and the “fold change (FC)” value [6] was 10. The “fold change (FC)” value [7] was 12.

Work on `C#C[C@]1(CO)O[C@@H](n2cnc3c(N)nc(F)nc32)C[C@@H]1O` yielded a pEC50 [9] of 9.40, a pEC50 [1] of 8.52 and a pEC50 [8] of 9.00. It also gave a pEC50 [2] of 8.40, a pEC50 [3] of 7.68 and a CC50 (MT4) of 11000 nM. It also gave a CC50 [4] of 12000 nM, an Activity (CCRF-CEM [10]) of 22 and an Activity (CCRF-CEM [11]) of 50%. For the same molecule, the Activity (CCRF-CEM [12]) was 45%, the Activity (CCRF-CEM [13]) was 72% and the Activity (CCRF-CEM [14]) was 31%. It also gave an Activity (CCRF-CEM [15]) of 23%, an Activity (CCRF-CEM [16]) of 38% and a t1/2 (CCRF-CEM [17]) of 8.1 h. The t1/2 (CCRF-CEM [18]) was 6.7 h, the t1/2 (CCRF-CEM [19]) was 17.2 h and the Drug uptake (CCRF-CEM [20]) was 1730 pmol. The Activity [21] was 75%, the Activity [22] was 47% and the “fold change (FC)” value [5] was 8. For the same molecule, the “fold change (FC)” value [6] was 21 and the “fold change (FC)” value [7] was 4.

With `C#C[C@]1(COP(=O)(O)OP(=O)(O)OP(=O)(O)O)O[C@@H](n2cnc3c(N)nc(F)nc32)C[C@@H]1O` the pIC50 [23] was < 4.00, the pIC50 [24] was < 4.00 and the pIC50 [25] was < 4.00. For the same molecule, the pIC50 [26] was < 4.00, the pKi [26] was 4.61 and the pIC50 [27] was 5.00.

With `Nc1ncnc2c1ncn2[C@H]1CC[C@@H](COP(=O)(O)OP(=O)(O)OP(=O)(O)O)O1` [DDA-TRIPHOSPHATE] the pIC50 [23] was < 4.00, the pIC50 [24] was 5.52 and the pIC50 [25] was 6.70. It also gave a pIC50 [26] of 5.70, a pKi [26] of 5.34 and a pIC50 [27] of 6.70.

Work on `C[C@H](Cn1cnc2c(N)ncnc21)OCP(=O)(O)O` [TENOFOVIR ANHYDROUS] yielded a pEC50 [9] of 7.49, a pEC50 [1] of 7.09 and a pEC50 [2] of 7.33. The pEC50 [3] was 7.06, the CC50 [4] was 53000 nM and the Activity [28] was 90%. The Activity [29] was 64%, the “fold change (FC)” value [5] was 3 and the “fold change (FC)” value [6] was 3. The “fold change (FC)” value [7] was 2.

Molecule `Cc1cn([C@H]2C[C@H](N=[N+]=[N-])[C@@H](CO)O2)c(=O)[nH]c1=O` [ZIDOVUDINE] has a pEC50 [1] of 6.47, a pEC50 [8] of 7.48 and a pEC50 [2] of 6.41. The pEC50 [3] was 6.42, the CC50 (MT4) was > 100000 nM and the CC50 [4] was > 10000 nM. For the same molecule, the Activity (CCRF-CEM [30]) was 2.4, the Activity (CCRF-CEM [31]) was 16% and the Activity (CCRF-CEM [32]) was 26%. It also gave an Activity (CCRF-CEM [33]) of 26%, an Activity (CCRF-CEM [14]) of 10% and an Activity (CCRF-CEM [15]) of 11%. For the same molecule, the Activity (CCRF-CEM [16]) was 9%, the t1/2 (CCRF-CEM [34]) was 1.4 h and the t1/2 (CCRF-CEM [35]) was 1.6 h. For the same molecule, the t1/2 (CCRF-CEM [36]) was 2.8 h, the Drug uptake (CCRF-CEM [20]) was 4349 pmol and the Activity [28] was 55%. The Activity [29] was 9.2%, the “fold change (FC)” value [5] was 22 and the “fold change (FC)” value [6] was 12. The “fold change (FC)” value [7] was 12.
